# In ChEMBL document CHEMBL3124806, “Imidazopyridine-fused [1,3]-diazepinones: synthesis and antiproliferative activity” (Eur J Med Chem, 2014):
# What was measured:
# Type in all cases: functional
# T47D = assay: Cytotoxicity against human T47D cells assessed as cell growth at 10 uM after 48 hrs by SRB assay relative to untreated control; settings: read-out: Activity
# How it was run: (§1)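 NCI-60 single-dose screen. Compounds were added to the cultures at 10 μM and incubated for 48 h. The end point was sulforhodamine B protein staining read spectrophotometrically. Growth is reported as percent of untreated control cells.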
# MDA-MB-231 = assay: Cytotoxicity against human MDA-MB-231 cells assessed as cell growth at 10 uM after 48 hrs by SRB assay relative to untreated control; settings: MDA-MB-231, 48 h, read-out: Activity
# How it was run: (§2)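 NCI-60 one-dose screen: each agent added at 10 µM, cultures incubated 48 h. Endpoint by sulforhodamine B protein-binding dye read spectrophotometrically; growth expressed as percent of untreated control cells.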
# DU-145 = assay: Cytotoxicity against human DU145 cells assessed as cell growth at 10 uM after 48 hrs by SRB assay relative to untreated control; settings: DU-145, 48 h, read-out: Activity
# How it was run: (§3)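 NCI-60 panel screen at a single concentration of 10 μM with 48 h incubation. Cell density measured by sulforhodamine B protein-binding dye and read spectrophotometrically. Growth expressed as percent of untreated control cells.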
# PC-3 = assay: Cytotoxicity against human PC3 cells assessed as cell growth at 10 uM after 48 hrs by SRB assay relative to untreated control; settings: PC-3, 48 h, read-out: Activity; how it was run: as §2
# SN12C = assay: Cytotoxicity against human SN12C cells assessed as cell growth at 10 uM after 48 hrs by SRB assay relative to untreated control; settings: read-out: Activity; how it was run: as §1
# ACHN = assay: Cytotoxicity against human ACHN cells assessed as cell growth at 10 uM after 48 hrs by SRB assay relative to untreated control; settings: read-out: Activity; how it was run: as §3
# 786-0 = assay: Cytotoxicity against human […] cells assessed as cell growth at 10 uM after 48 hrs by SRB assay relative to untreated control; settings: 786-0, 48 h, read-out: Activity; how it was run: as §3
# SK-OV-3 = assay: Cytotoxicity against human SKOV3 cells assessed as cell growth at 10 uM after 48 hrs by SRB assay relative to untreated control; settings: SK-OV-3, 48 h, read-out: Activity; how it was run: as §1
# [1] = Cytotoxicity against human NCI-ADR-RES cells assessed as cell growth at 10 uM after 48 hrs by SRB assay relative to untreated control; settings: read-out: Activity; how it was run: as §2
# [2] = Cytotoxicity against human OVCAR4 cells assessed as cell growth at 10 uM after 48 hrs by SRB assay relative to untreated control; settings: OVCAR-4, 48 h, read-out: Activity; how it was run: as §2
# IGROV-1 = assay: Cytotoxicity against human IGROV1 cells assessed as cell growth at 10 uM after 48 hrs by SRB assay relative to untreated control; settings: IGROV-1, 48 h, read-out: Activity; how it was run: as §3
# [3] = Cytotoxicity against human UACC257 cells assessed as cell growth at 10 uM after 48 hrs by SRB assay relative to untreated control; settings: UACC-257, 48 h, read-out: Activity; how it was run: as §1
# SK-MEL-5 = assay: Cytotoxicity against human SK-MEL-5 cells assessed as cell growth at 10 uM after 48 hrs by SRB assay relative to untreated control; settings: SK-MEL-5, 48 h, read-out: Activity; how it was run: as §1
# SK-MEL-2 = assay: Cytotoxicity against human SK-MEL-2 cells assessed as cell growth at 10 uM after 48 hrs by SRB assay relative to untreated control; settings: SK-MEL-2, 48 h, read-out: Activity; how it was run: as §2
# M14 = assay: Cytotoxicity against human M14 cells assessed as cell growth at 10 uM after 48 hrs by SRB assay relative to untreated control; settings: M14, 48 h, read-out: Activity; how it was run: as §3
# Malme-3M = assay: Cytotoxicity against human MALME-3M cells assessed as cell growth at 10 uM after 48 hrs by SRB assay relative to untreated control; settings: read-out: Activity; how it was run: as §3
# U-251 = assay: Cytotoxicity against human U251 cells assessed as cell growth at 10 uM after 48 hrs by SRB assay relative to untreated control; settings: U-251, 48 h, read-out: Activity; how it was run: as §1
# SF-295 = assay: Cytotoxicity against human SF295 cells assessed as cell growth at 10 uM after 48 hrs by SRB assay relative to untreated control; settings: SF-295, 48 h, read-out: Activity; how it was run: as §2
# SF-268 = assay: Cytotoxicity against human SF268 cells assessed as cell growth at 10 uM after 48 hrs by SRB assay relative to untreated control; settings: SF-268, 48 h, read-out: Activity; how it was run: as §2
# SW-620 = assay: Cytotoxicity against human SW620 cells assessed as cell growth at 10 uM after 48 hrs by SRB assay relative to untreated control; settings: SW-620, 48 h, read-out: Activity; how it was run: as §1
# KM12 = assay: Cytotoxicity against human KM12 cells assessed as cell growth at 10 uM after 48 hrs by SRB assay relative to untreated control; settings: KM12, 48 h, read-out: Activity; how it was run: as §3
# HT-29 = assay: Cytotoxicity against human HT-29 cells assessed as cell growth at 10 uM after 48 hrs by SRB assay relative to untreated control; settings: HT-29, 48 h, read-out: Activity; how it was run: as §3
# HCT-15 = assay: Cytotoxicity against human HCT15 cells assessed as cell growth at 10 uM after 48 hrs by SRB assay relative to untreated control; settings: HCT-15, 48 h, read-out: Activity; how it was run: as §3
# HCT-116 = assay: Cytotoxicity against human HCT116 cells assessed as cell growth at 10 uM after 48 hrs by SRB assay relative to untreated control; settings: HCT-116, 48 h, read-out: Activity; how it was run: as §3
# HCC 2998 = assay: Cytotoxicity against human HCC2998 cells assessed as cell growth at 10 uM after 48 hrs by SRB assay relative to untreated control; settings: HCC 2998, 48 h, read-out: Activity; how it was run: as §3
# NCI-H522 = assay: Cytotoxicity against human NCI-H522 cells assessed as cell growth at 10 uM after 48 hrs by SRB assay relative to untreated control; settings: NCI-H522, 48 h, read-out: Activity; how it was run: as §2
# NCI-H23 = assay: Cytotoxicity against human NCI-H23 cells assessed as cell growth at 10 uM after 48 hrs by SRB assay relative to untreated control; settings: NCI-H23, 48 h, read-out: Activity; how it was run: as §2
# NCI-H226 = assay: Cytotoxicity against human NCI-H226 cells assessed as cell growth at 10 uM after 48 hrs by SRB assay relative to untreated control; settings: NCI-H226, 48 h, read-out: Activity; how it was run: as §2
# HOP-92 = assay: Cytotoxicity against human HOP92 cells assessed as cell growth at 10 uM after 48 hrs by SRB assay relative to untreated control; settings: HOP-92, 48 h, read-out: Activity; how it was run: as §3
# HOP-62 = assay: Cytotoxicity against human HOP62 cells assessed as cell growth at 10 uM after 48 hrs by SRB assay relative to untreated control; settings: HOP-62, 48 h, read-out: Activity; how it was run: as §3
# A549 = assay: Cytotoxicity against human A549 cells assessed as cell growth at 10 uM after 48 hrs by SRB assay relative to untreated control; settings: A549, 48 h, read-out: Activity; how it was run: as §3
# CCRF-CEM = assay: Cytotoxicity against human CCRF-CEM cells assessed as cell growth at 10 uM after 48 hrs by SRB assay relative to untreated control; settings: read-out: Activity; how it was run: as §3
Structure (SMILES),growth at 10 µM (T47D),growth at 10 µM (MDA-MB-231),growth at 10 µM (DU-145),growth at 10 µM (PC-3),growth at 10 µM (SN12C),growth at 10 µM (ACHN),growth at 10 µM (786-0),growth at 10 µM (SK-OV-3),growth at 10 µM [1],growth at 10 µM [2],growth at 10 µM (IGROV-1),growth at 10 µM [3],growth at 10 µM (SK-MEL-5),growth at 10 µM (SK-MEL-2),growth at 10 µM (M14),growth at 10 µM (Malme-3M),growth at 10 µM (U-251),growth at 10 µM (SF-295),growth at 10 µM (SF-268),growth at 10 µM (SW-620),also measured
O=C1Nc2nc3ccccn3c2C(=O)[C@H](Cc2ccccc2)N1,103%,106%,104%,95.2%,105%,97%,99.2%,112%,98.7%,111%,109%,89.8%,97.2%,113%,93%,93.2%,93.2%,105%,101%,101%,growth at 10 µM (KM12): 100%; growth at 10 µM (HT-29): 106%; growth at 10 µM (HCT-15): 94.6%; growth at 10 µM (HCT-116): 92.3%; growth at 10 µM (HCC 2998): 97.5%; growth at 10 µM (NCI-H522): 94%; growth at 10 µM (NCI-H23): 101%; growth at 10 µM (NCI-H226): 104%; growth at 10 µM (HOP-92): 86.5%; growth at 10 µM (HOP-62): 97.2%; growth at 10 µM (A549): 98.6%; growth at 10 µM (CCRF-CEM): 113%
O=C1c2c(nc3ccccn23)N=C(c2ccccc2)N2CCC[C@@H]12,93.6%,94.6%,97%,92.6%,99.6%,97.9%,97.9%,103%,97.7%,95.2%,114%,94.5%,94.7%,114%,96.5%,102%,96.2%,103%,97.8%,102%,growth at 10 µM (KM12): 101%; growth at 10 µM (HT-29): 114%; growth at 10 µM (HCT-15): 93.8%; growth at 10 µM (HCT-116): 97.8%; growth at 10 µM (HCC 2998): 94.7%; growth at 10 µM (NCI-H522): 127%; growth at 10 µM (NCI-H23): 97.8%; growth at 10 µM (NCI-H226): 94.9%; growth at 10 µM (HOP-92): 82.7%; growth at 10 µM (HOP-62): 99.9%; growth at 10 µM (A549): 96.3%; growth at 10 µM (CCRF-CEM): 104%
Cc1ccccc1C1=Nc2nc3ccccn3c2C(=O)[C@H](Cc2ccccc2)N1,104%,104%,113%,89.4%,107%,94.5%,101%,111%,95.4%,98.7%,108%,87.3%,103%,115%,102%,109%,100%,96.5%,104%,103%,growth at 10 µM (KM12): 108%; growth at 10 µM (HT-29): 115%; growth at 10 µM (HCT-15): 100%; growth at 10 µM (HCT-116): 86.9%; growth at 10 µM (HCC 2998): 99.9%; growth at 10 µM (NCI-H522): 121%; growth at 10 µM (NCI-H23): 95.3%; growth at 10 µM (NCI-H226): 99%; growth at 10 µM (HOP-92): 90.5%; growth at 10 µM (HOP-62): 93.4%; growth at 10 µM (A549): 91.7%; growth at 10 µM (CCRF-CEM): 105%
